Reference: ChEMBL document CHEMBL4732178, “Dioxotriazine derivatives as a new class of P2X receptor antagonists: Identification of a lead and initial SAR studies” (Bioorg Med Chem Lett, 2021)

Tests used:
[1] = Microsomal stability in human liver microsomes assessed as parent compound remaining incubated for 30 mins in presence or absence of NADPH generating system; type: ADME, Microsome; details: read-out: Stabilty
How it was run: (§1)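 Compound incubated 30 min at 37 °C with human or rat liver microsomes (0.5 mg protein/mL), with or without NADPH-generating system; percent parent remaining reported.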

[2] = Microsomal stability in rat liver microsomes assessed as parent compound remaining incubated for 30 mins in presence or absence of NADPH generating system; type: ADME, Microsome; details: read-out: Stabilty; how it was run: as §1
[3] = Clearance in rat at 1 mg/kg, iv or 3 mg/kg, po; type: ADME, organism-based; details: in vivo
[4] = Half life in rat at 1 mg/kg, iv or 3 mg/kg, po; type: ADME, organism-based; details: in vivo
[5] = AUC in rat at 3 mg/kg, po; type: ADME, organism-based; design: dose 3 mg/kg; details: in vivo
[6] = Oral bioavailability in rat at 3 mg/kg; type: ADME, organism-based; details: in vivo
[7] = Clearance in rat at 0.5 mg/kg, iv or 1 mg/kg, po; type: ADME, organism-based; details: in vivo
[8] = Oral bioavailability in rat or 1 mg/kg; type: ADME, organism-based; details: in vivo
[9] = Cmax in rat at 3 mg/kg, po; type: ADME, organism-based; design: route oral, dose 3 mg/kg; details: in vivo
[10] = Half life in rat at 0.5 mg/kg, iv or 1 mg/kg, po; type: ADME, organism-based; details: in vivo

SMILES | remaining at 0.5 h [1] [%] | remaining at 0.5 h [2] [%] | also measured
Cc1ccc(Cn2c(Nc3ccc(OC(C)C)c(Cl)c3)nc(=O)n(CCC(=O)O)c2=O)cc1 | – | – | clearance [3]: 2.7 mL/min/kg; half-life [4]: 1.6 h; AUC [5]: 14300 ng·h/mL; bioavailability [6]: 71.8%
CC(C)Oc1ccc(Nc2nc(=O)n(C(C)C)c(=O)n2Cc2ccc(Cl)cc2)cc1 | – | – | clearance [7]: 23.9 mL/min/kg; bioavailability [8]: 25.2%
CC(C)Oc1ccc(Nc2nc(=O)[nH]c(=O)n2Cc2ccc(Cl)cc2)cc1F | 78 | 54 | –
CC(C)Oc1ccc(Nc2nc(=O)n(CCCCO)c(=O)n2Cc2ccc(Cl)cc2)cc1F | 59 | 36 | –
COc1cc(C(C)C)c(Oc2cnc(NC(CO)CO)nc2N)cc1I | – | – | clearance [3]: 42 mL/min/kg; half-life [4]: 1.1 h; AUC [5]: 369 ng·h/mL; Cmax [9]: 118 ng/mL; bioavailability [6]: 30.3%
CC(C)Oc1ccc(Nc2nc(=O)n(CC(C)(C)C(=O)O)c(=O)n2Cc2ccc(Cl)cc2)cc1F | – | – | clearance [3]: 3 mL/min/kg; half-life [4]: 9.6 h; AUC [5]: 6990 ng·h/mL; Cmax [9]: 1260 ng/mL; bioavailability [6]: 47.3%
CC(C)Oc1ccc(Nc2cc(=O)n(CCC(=O)O)c(=O)n2Cc2ccc(Cl)cc2)cc1Cl | – | – | clearance [7]: 2.1 mL/min/kg; half-life [10]: 2.2 h; bioavailability [8]: 61.5%
CC(C)Oc1ccc(/N=c2\[nH]c(=O)n(CC(=O)O)c(=O)n2Cc2ccc(Cl)cc2)cc1Cl | – | – | clearance [7]: 1.7 mL/min/kg; half-life [10]: 2.1 h; bioavailability [8]: 71.2%
CC(C)Oc1ccc(Nc2nc(=O)n(CCC#N)c(=O)n2Cc2ccc(Cl)cc2)cc1F | 59 | 30 | –
CC(C)Oc1ccc(Nc2nc(=O)n(CCC(=O)O)c(=O)n2Cc2ccc(Cl)cc2)cc1Cl | – | – | clearance [7]: 0.5 mL/min/kg; half-life [10]: 6 h; bioavailability [8]: 43.2%
CC(C)Oc1ccc(Nc2nc(=O)c(CC(=O)O)cn2Cc2ccc(Cl)cc2)cc1Cl | – | – | clearance [7]: 8.3 mL/min/kg; half-life [10]: 1.8 h; bioavailability [8]: 79.9%
CC(C)Oc1ccc(Nc2nc(=O)n(Cc3ccccc3)c(=O)n2Cc2ccc(Cl)cc2)cc1F | 21 | 1 | –

Further lines, with some results ahead:

remaining at 0.5 h [1] [%] | remaining at 0.5 h [2] [%] | SMILES | also measured
106 | 103 | CC(C)Oc1ccc(Nc2nc(=O)n(CCCC(=O)O)c(=O)n2Cc2ccc(Cl)cc2)cc1F | –
94 | 61 | CC(C)Oc1ccc(Nc2nc(=O)n(CCC(N)=O)c(=O)n2Cc2ccc(Cl)cc2)cc1F | –
86 | 42 | CCn1c(=O)nc(Nc2ccc(OC(C)C)c(F)c2)n(Cc2ccc(Cl)cc2)c1=O | –
82 | 29 | CC(C)Oc1ccc(Nc2nc(=O)n(CCCO)c(=O)n2Cc2ccc(Cl)cc2)cc1F | –
86 | 30 | CNC(=O)CCn1c(=O)nc(Nc2ccc(OC(C)C)c(F)c2)n(Cc2ccc(Cl)cc2)c1=O | –
99 | 97 | CC(C)Oc1ccc(Nc2nc(=O)n(CC(=O)O)c(=O)n2Cc2ccc(Cl)cc2)cc1F | –
45 | 1 | CC(=O)NCCn1c(=O)nc(Nc2ccc(OC(C)C)c(F)c2)n(Cc2ccc(Cl)cc2)c1=O | –
92 | 99 | CC(C)Oc1ccc(Nc2nc(=O)n(CCC(=O)O)c(=O)n2Cc2ccc(Cl)cc2)cc1F | –
68 | 41 | CC(C)Oc1ccc(Nc2nc(=O)n(CC#N)c(=O)n2Cc2ccc(Cl)cc2)cc1F | –
92 | 60 | CC(C)Oc1ccc(Nc2nc(=O)n(CCO)c(=O)n2Cc2ccc(Cl)cc2)cc1F | –
47 | 15 | CC(=O)NCCCn1c(=O)nc(Nc2ccc(OC(C)C)c(F)c2)n(Cc2ccc(Cl)cc2)c1=O | –
36 | 35 | CCCn1c(=O)nc(Nc2ccc(OC(C)C)c(F)c2)n(Cc2ccc(Cl)cc2)c1=O | –
0 | 2 | CC(=O)n1c(=O)nc(Nc2ccc(OC(C)C)c(F)c2)n(Cc2ccc(Cl)cc2)c1=O | –
36 | 49 | CC(C)Oc1ccc(Nc2nc(=O)n(C(C)C)c(=O)n2Cc2ccc(Cl)cc2)cc1F | –
